Where a SMILES comes first, the peptide text is derived from it.
Legend:
[1] = tested on: Staphylococcus saprophyticus; assay: Antibacterial activity against Staphylococcus saprophyticus M2981 clinical isolate expressing mecA gene by microdilution test; type: functional
Summary of the method: (§1)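 MIC by standard broth microdilution following CLSI recommendations, in Mueller Hinton broth supplemented with Ca²⁺ (20-25 mg/L) and Mg²⁺ (10-12.5 mg/L); ATCC reference strains included in the panel.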

Staphylococcus aureus [2] = assay: Antibacterial activity against Staphylococcus aureus P239 clinical isolate expressing ermC gene by microdilution test; type: functional; summary of the method: as §1
Klebsiella pneumoniae [3] = assay: Antibacterial activity against Klebsiella pneumoniae M9375 clinical isolate expressing blaCTX-M-2, blaTEM-1 and blaSHV-1 gene by microdilution test; type: functional
Summary of the method: (§2)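 MIC by standard broth microdilution following CLSI recommendations, in Mueller Hinton broth supplemented with Ca²⁺ (20-25mg/L) and Mg²⁺ (10-12.5mg/L); peptides tested against a panel of multi-resistant clinical isolates plus ATCC reference strains.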

Acinetobacter sp. [4] = assay: Antibacterial activity against Acinetobacter sp. M5277 clinical isolate expressing blaPER gene by microdilution test; type: functional; summary of the method: as §2
Escherichia coli [5] = assay: Antibacterial activity against Escherichia coli M5306 clinical isolate expressing blaPER-2, blaCTX-M-2 and blaTEM-1 gene by microdilution test; type: functional; summary of the method: as §2
Acinetobacter sp. [6] = assay: Antibacterial activity against Acinetobacter sp. M5179 clinical isolate expressing blaOXA-51 gene by microdilution test; type: functional; summary of the method: as §2
Staphylococcus aureus [7] = assay: Antibacterial activity against Staphylococcus aureus ATCC 29213 by microdilution test; type: functional; summary of the method: as §1
Pseudomonas aeruginosa [8] = assay: Antibacterial activity against Pseudomonas aeruginosa M5200 clinical isolate expressing blaVIM and blaGES-1 gene by microdilution test; type: functional; summary of the method: as §1
Klebsiella pneumoniae [9] = assay: Antibacterial activity against Klebsiella pneumoniae M5825 clinical isolate expressing blaGES-3 and blaCTX-M-2 gene by microdilution test; type: functional; summary of the method: as §2
Pseudomonas aeruginosa [10] = assay: Antibacterial activity against Pseudomonas aeruginosa M7525 clinical isolate expressing blaSPM gene by microdilution test; type: functional; summary of the method: as §1
Enterococcus faecium [11] = assay: Antibacterial activity against Enterococcus faecium M2304 clinical isolate expressing vanA gene by microdilution test; type: functional; summary of the method: as §2
Staphylococcus aureus [12] = assay: Antibacterial activity against Staphylococcus aureus M2832 clinical isolate expressing mecA gene by microdilution test; type: functional; summary of the method: as §1
Enterococcus faecium [13] = assay: Antibacterial activity against Enterococcus faecium M6261 by microdilution test; type: functional; summary of the method: as §2
Enterococcus faecalis [14] = assay: Antibacterial activity against Enterococcus faecalis ATCC 51299 clinical isolate expressing vanB gene by microdilution test; type: functional; summary of the method: as §2
Acinetobacter sp. [15] = assay: Antibacterial activity against Acinetobacter sp. PFAV1 clinical isolate expressing blaOXA-51, blaOXA-58 and blaPER gene by microdilution test; type: functional; summary of the method: as §2
[16] = Toxicity in human RBC assessed as hemolytic activity relative to control; type: cell-based, Erythrocyte; conditions: red blood cells (RBC), read-out: Activity
Summary of the method: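 Heparinized human whole blood diluted 3x in PBS and centrifuged 10 min at 1500 rpm, repeated three times. Cells resuspended to 10% (v/v), then diluted to about 0.5% (v/v). Peptides added at various concentrations for 30 min at 37 °C. Supernatant absorbance read at 550 nm. Lysis calculated against buffer (0%) and water (100%). Readings taken in triplicate and averaged.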

Staphylococcus hominis [17] = assay: Antibacterial activity against Staphylococcus hominis M2973 clinical isolate expressing mecA gene by microdilution test; type: functional; summary of the method: as §1
Enterococcus gallinarum = assay: Antibacterial activity against Enterococcus gallinarum M2685 clinical isolate expressing vanC1 and vanA gene by microdilution test; type: functional; summary of the method: as §2
Klebsiella pneumoniae [18] = assay: Antibacterial activity against Klebsiella pneumoniae M13540 clinical isolate expressing blaKPC-2 gene by microdilution test; type: functional; summary of the method: as §2
Klebsiella pneumoniae [19] = assay: Antibacterial activity against Klebsiella pneumoniae M1803 clinical isolate expressing blaPER-2, blaCTX-M-2, blaTEM-1, blaSHV and blaOXA-9 gene by microdilution test; type: functional; summary of the method: as §2
Staphylococcus warneri = assay: Antibacterial activity against Staphylococcus warneri M6823 clinical isolate expressing mecA gene by microdilution test; type: functional; summary of the method: as §1
Enterococcus faecium [20] = assay: Antibacterial activity against Enterococcus faecium PZAP95 by microdilution test; type: functional; summary of the method: as §2
Staphylococcus aureus [21] = assay: Antibacterial activity against Staphylococcus aureus M6784 clinical isolate expressing mecA gene by microdilution test; type: functional; summary of the method: as §1
Klebsiella pneumoniae [22] = assay: Antibacterial activity against Klebsiella pneumoniae M11245 clinical isolate expressing blaKPC-2 and blaPER-2 gene by microdilution test; type: functional; summary of the method: as §2
Staphylococcus hominis [23] = assay: Antibacterial activity against Staphylococcus hominis M2967 clinical isolate expressing mecA gene by microdilution test; type: functional; summary of the method: as §1
Escherichia coli [24] = assay: Antibacterial activity against Escherichia coli PNEU23 clinical isolate expressing blaOXA-GIII and blaTEM-1 gene by microdilution test; type: functional; summary of the method: as §2
Klebsiella pneumoniae [25] = assay: Antibacterial activity against Klebsiella pneumoniae M7647 clinical isolate expressing blaVIM, blaCTX-M-2, blaTEM-1 and blaSHV-1 gene by microdilution test; type: functional; summary of the method: as §2
Acinetobacter sp. [26] = assay: Antibacterial activity against Acinetobacter sp. M7978 clinical isolate expressing blaIMP-1 gene by microdilution test; type: functional; summary of the method: as §2
Enterococcus faecalis [27] = assay: Antibacterial activity against Enterococcus faecalis M4992 clinical isolate expressing vanA gene by microdilution test; type: functional; summary of the method: as §2
Enterococcus faecalis [28] = assay: Antibacterial activity against Enterococcus faecalis M4899 clinical isolate expressing vanB gene by microdilution test; type: functional; summary of the method: as §2
Enterococcus faecium [29] = assay: Antibacterial activity against Enterococcus faecium M2664 clinical isolate expressing vanA gene by microdilution test; type: functional; summary of the method: as §2
Enterococcus faecium [30] = assay: Antibacterial activity against Enterococcus faecium M2619 clinical isolate expressing vanB gene by microdilution test; type: functional; summary of the method: as §2
Escherichia coli [31] = assay: Antibacterial activity against Escherichia coli M7859 clinical isolate expressing blaCIT gene by microdilution test; type: functional; summary of the method: as §2
Staphylococcus aureus [32] = assay: Antibacterial activity against Staphylococcus aureus P28 clinical isolate expressing ermA gene by microdilution test; type: functional; summary of the method: as §1
Klebsiella pneumoniae [33] = assay: Antibacterial activity against Klebsiella pneumoniae M9885 clinical isolate expressing blaKPC-2 gene by microdilution test; type: functional; summary of the method: as §2
[34] = tested on: Staphylococcus epidermidis; assay: Antibacterial activity against Staphylococcus epidermidis M2921 clinical isolate expressing mecA gene by microdilution test; type: functional; summary of the method: as §1
Klebsiella pneumoniae [35] = assay: Antibacterial activity against Klebsiella pneumoniae M9310 clinical isolate expressing blaCTX-M-2, blaTEM-1 and blaSHV-1 gene by microdilution test; type: functional; summary of the method: as §2
[36] = tested on: Staphylococcus haemolyticus; assay: Antibacterial activity against Staphylococcus haemolyticus M3014 by microdilution test; type: functional; summary of the method: as §1
Pseudomonas aeruginosa [37] = assay: Antibacterial activity against Pseudomonas aeruginosa M7907 clinical isolate expressing blaPER gene by microdilution test; type: functional; summary of the method: as §1
Acinetobacter sp. [38] = assay: Antibacterial activity against Acinetobacter sp. M9665 clinical isolate expressing blaOXA-51 gene by microdilution test; type: functional; summary of the method: as §2
Acinetobacter sp. [39] = assay: Antibacterial activity against Acinetobacter sp. M7489 clinical isolate expressing blaOXA-51 and blaTEM gene by microdilution test; type: functional; summary of the method: as §2
Acinetobacter sp. [40] = assay: Antibacterial activity against Acinetobacter sp. M9013 clinical isolate expressing blaOXA-51 and blaIMP gene by microdilution test; type: functional; summary of the method: as §2
Klebsiella pneumoniae [41] = assay: Antibacterial activity against Klebsiella pneumoniae M9170 clinical isolate expressing blaOXA-GIII gene by microdilution test; type: functional; summary of the method: as §2
Staphylococcus aureus [42] = assay: Antibacterial activity against Staphylococcus aureus M4046 clinical isolate expressing mecA gene by microdilution test; type: functional; summary of the method: as §1
Escherichia coli [43] = assay: Antibacterial activity against Escherichia coli PABC11 clinical isolate expressing blaCTX-M-2 gene by microdilution test; type: functional; summary of the method: as §2
Enterococcus faecalis [44] = assay: Antibacterial activity against Enterococcus faecalis M4449 clinical isolate expressing vanA gene by microdilution test; type: functional; summary of the method: as §2
Enterococcus faecalis [45] = assay: Antibacterial activity against Enterococcus faecalis M6383 clinical isolate expressing vanA gene by microdilution test; type: functional; summary of the method: as §2

MIC90 [1]: 8 µg/mL
MIC90 (Staphylococcus aureus [2]): 32 µg/mL
MIC90 (Klebsiella pneumoniae [3]): 32 µg/mL
MIC90 (Acinetobacter sp. [4]): 32 µg/mL
MIC90 (Escherichia coli [5]): 64 µg/mL
MIC90 (Acinetobacter sp. [6]): 32 µg/mL
MIC90 (Staphylococcus aureus [7]): 32 µg/mL
MIC90 (Pseudomonas aeruginosa [8]): 512 µg/mL
MIC90 (Klebsiella pneumoniae [9]): 64 µg/mL
MIC90 (Pseudomonas aeruginosa [10]): 512 µg/mL
MIC90 (Enterococcus faecium [11]): 4 µg/mL
MIC90 (Staphylococcus aureus [12]): 64 µg/mL
MIC90 (Enterococcus faecium [13]): 16 µg/mL
MIC90 (Enterococcus faecalis [14]): 256 µg/mL
MIC90 (Acinetobacter sp. [15]): 16 µg/mL
MIC90 (Staphylococcus hominis [17]): 4 µg/mL
MIC90 (Enterococcus gallinarum): 16 µg/mL
MIC90 (Klebsiella pneumoniae [18]): 256 µg/mL
MIC90 (Klebsiella pneumoniae [19]): 1020 µg/mL
MIC90 (Staphylococcus warneri): 8 µg/mL
MIC90 (Enterococcus faecium [20]): 16 µg/mL
MIC90 (Staphylococcus aureus [21]): 32 µg/mL
MIC90 (Klebsiella pneumoniae [22]): 32 µg/mL
MIC90 (Staphylococcus hominis [23]): 4 µg/mL
MIC90 (Escherichia coli [24]): 32 µg/mL
MIC90 (Klebsiella pneumoniae [25]): 1020 µg/mL
MIC90 (Acinetobacter sp. [26]): 16 µg/mL
MIC90 (Enterococcus faecalis [27]): 128 µg/mL
MIC90 (Enterococcus faecalis [28]): 256 µg/mL
MIC90 (Enterococcus faecium [29]): 8 µg/mL
MIC90 (Enterococcus faecium [30]): 16 µg/mL
MIC90 (Escherichia coli [31]): 64 µg/mL
MIC90 (Staphylococcus aureus [32]): 32 µg/mL
MIC90 (Klebsiella pneumoniae [33]): 256 µg/mL
MIC90 [34]: 8 µg/mL
MIC90 (Klebsiella pneumoniae [35]): 64 µg/mL
MIC90 (Pseudomonas aeruginosa [37]): 128 µg/mL
MIC90 (Acinetobacter sp. [38]): 4 µg/mL
MIC90 (Acinetobacter sp. [39]): 8 µg/mL
MIC90 (Acinetobacter sp. [40]): 32 µg/mL
MIC90 (Klebsiella pneumoniae [41]): 128 µg/mL
MIC90 (Staphylococcus aureus [42]): 32 µg/mL
MIC90 (Escherichia coli [43]): 64 µg/mL
MIC90 (Enterococcus faecalis [44]): 128 µg/mL
MIC90 (Enterococcus faecalis [45]): 128 µg/mL
Compound: CC[C@H](C)[C@H](N)C(=O)N[C@@H](CC(C)C)C(=O)N[C@@H](CCCNC(=N)N)C(=O)N[C@@H](Cc1c[nH]c2ccccc12)C(=O)N1CCC[C@H]1C(=O)N[C@@H](Cc1c[nH]c2ccccc12)C(=O)N[C@@H](Cc1c[nH]c2ccccc12)C(=O)N1CCC[C@H]1C(=O)N[C@@H](Cc1c[nH]c2ccccc12)C(=O)N[C@@H](CCCNC(=N)N)C(=O)N[C@@H](CCCNC(=N)N)C(=O)N[C@@H](CCCCN)C(N)=O.Cl.Cl.Cl.Cl.Cl [OMIGANAN PENTAHYDROCHLORIDE] (H-ILRWPWWPWRRK-NH2)
hemolysis [16]: 10%
MIC90 [36]: 4 µg/mL

— ChEMBL document CHEMBL3097989, “Antimicrobial activity of de novo designed cationic peptides against multi-resistant clinical isolates” (Eur J Med Chem, 2014)
